From PubChem
Vif inh: blocks HIV Vif function; HEK293T cells, Vif self-association by quenched fluorescence, imaging, 24 h; inhibition, % at 7.49 µM; actives 0.35% (n = 340,000); in the data active means inhibition above about 50%, passing the limit was not always enough; inconclusive means no clear call, values can overlap the other calls; inactive means below about 31%
SR-BI HDL uptake: mouse SR-BI HDL lipid transfer inhibition | Q61009 | ldlA[mSR-BI] CHO cells, DiI-HDL uptake fluorescence, 3 h | inhibition, % at 12.5 µM | actives 0.96% (n = 320,000) | AID 488896;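 active means mean replicate inhibition of at least 70% and a set share of replicates each scoring 70 or more; inconclusive means meets just one of the two criteria; inactive means fails both criteria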;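 further: 0% = median of neutral control wells and 100% = median of positive control wells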
Target sequence (Q61009 whole entry, looked up): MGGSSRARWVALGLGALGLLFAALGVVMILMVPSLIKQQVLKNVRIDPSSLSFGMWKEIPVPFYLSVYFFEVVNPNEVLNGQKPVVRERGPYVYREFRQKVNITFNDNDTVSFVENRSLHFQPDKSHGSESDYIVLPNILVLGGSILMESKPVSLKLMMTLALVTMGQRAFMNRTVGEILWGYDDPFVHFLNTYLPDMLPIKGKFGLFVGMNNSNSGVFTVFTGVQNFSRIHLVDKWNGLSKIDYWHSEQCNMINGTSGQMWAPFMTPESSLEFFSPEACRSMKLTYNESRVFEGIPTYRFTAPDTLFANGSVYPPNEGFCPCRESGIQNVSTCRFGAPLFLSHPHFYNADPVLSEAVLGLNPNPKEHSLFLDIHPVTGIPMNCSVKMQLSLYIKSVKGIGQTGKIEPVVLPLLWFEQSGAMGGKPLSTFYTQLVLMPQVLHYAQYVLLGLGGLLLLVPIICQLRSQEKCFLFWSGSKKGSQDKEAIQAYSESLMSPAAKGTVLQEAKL
SMARCA2 act: increases SMARCA2 function in MMTV reporter cells | activation, % at 9.1 µM | MG213 cells, MMTV-luciferase reporter, dexamethasone, overnight | actives 1% (n = 370,000); in the data active means activation above about 7.8%;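 further: 0% = vehicle wells and 100% = reference activator wells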
SR-BI uptake up: activators of SR-BI mediated HDL lipid uptake; CHO ldlA[mSR-BI] cells, DiI-HDL uptake fluorescence, 3 h; 100 = double the neutral-control signal; activation, % at 12.5 µM; actives 0.096% (n = 320,000); AID 504775;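 active means mean replicate activation of at least 60% and every replicate at or above 60%; inconclusive means mean or all-replicate condition met, but not both; inactive means mean below 60% and not all replicates reaching 60%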;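 further: 0% = median plate neutral-control signal and 100% = twice that signal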
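material = CHO ldlA[mSR-BI] cells | medium = Ham's F12 with 0.5% BSA, HEPES 25 mM, pH 7.4 | reagent = fluorescent DiI-HDL, 10 µg/mL final | compound dosing = single-point compound dose | incubation = 3 h, 37 °C | measured by = bottom-read fluorescence, 550/595 nm | measure = HDL uptake via cellular fluorescence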
TAG inh: reduces triacylglycerol accumulation in H9c2 cells; AID 651582; actives 0.66% (n = 230,000); inhibition, % at 12.5 µM; Nile Red lipid (TAG) fluorescence; cells loaded with 200 µM oleic acid;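 active means pattern-corrected inhibition of lipid staining of at least 50% with the nuclear-stain viability signal not falling by more than 50%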;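 further: 0% = DMSO wells and 100% = triacsin C control wells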
TAG conf: triacylglycerol accumulation inhibition, confirmation. shares compounds with TAG inh. AID 651629. inhibition, % at 12.5 µM. actives 71% (n = 990). H9c2 lipid accumulation, Nile Red fluorescence; cells loaded with 200 µM oleic acid;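 active means mean inhibition across replicates of 40% or more; inactive means mean inhibition below 40%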;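 further: plate controls were DMSO only wells for no effect and Triacsin C treated wells for full effect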
* hit, by the source's call. Hits are enriched below; roughly 2.5% of the tested compounds scored in any of these assays.

For CCN(CC)CCn1c2c(c(SCC(=O)Nc3ccc(C)c(F)c3)nc1=O)CCCC2 the results were Vif inh 5.0, SR-BI HDL uptake -6.8, SMARCA2 act -1.6, SR-BI uptake up 6.8, TAG inh 52.6* and TAG conf 19.1.
Screening Cc1cc2c(nc1C)CCCN2S(=O)(=O)c1cccs1 returned SMARCA2 act 2.7.
For Cc1cc2c(cc1C)CSC(c1ccccc1O)SC2 the results were Vif inh -15.9, SR-BI HDL uptake 1.4, SMARCA2 act -3.3, SR-BI uptake up -1.4, TAG inh 54.0* and TAG conf 23.4.
Screening COc1ccc2nc(NC(=O)c3cccc(OCc4c(C)noc4C)c3)sc2c1 returned Vif inh -5.4, SR-BI HDL uptake 58.5, SMARCA2 act -0.1, SR-BI uptake up -58.5, TAG inh 57.9* and TAG conf 47.6*.
For O=C(N[C@H](C(=O)N1CCC[C@H]1C(=O)NC1CCCC1)c1ccccc1)c1ccc(Cl)c(Cl)c1 the results were SMARCA2 act -0.3.
`CC(C)c1ccc(C2C3=C(COC3=O)Nc3cc4c(cc32)OCO4)cc1` (stereo not given) gave Vif inh 25.9, SR-BI HDL uptake 29.7, SMARCA2 act -2.8, SR-BI uptake up -29.7, TAG inh 54.1* and TAG conf 39.3.
For COc1cc(NC(=O)Nc2nc(C(N)Cc3ccc(C(F)(F)F)cc3)cs2)cc(OC)c1OC (stereo not given) the results were SMARCA2 act -3.8, TAG inh 87.5* and TAG conf 98.6*.
For COC(=O)C[C@@H]1CC[C@H]2[C@@H](COc3ccc(NC(=O)Nc4cccc(F)c4)cc3C(=O)N2C)O1 the results were SMARCA2 act -1.7.
Screening COc1ccc2oc(C(=O)OCC(=O)N3C(C)CCCC3C)c(C)c2c1 (stereo not given) returned Vif inh 3.0, SR-BI HDL uptake 6.1, SMARCA2 act 0.1, SR-BI uptake up -6.1 and TAG inh -11.2.
`Cc1ccc(-c2nn(-c3ccccc3)cc2NC(=O)CCl)cc1` gave Vif inh 7.9, SR-BI HDL uptake 13.1, SMARCA2 act 2.5, SR-BI uptake up -13.1, TAG inh 51.2* and TAG conf 79.9*.
Screening O=C(NCCc1c[nH]c2ccccc12)OCc1cn(-c2cccc(Cl)c2)nn1 returned SMARCA2 act -2.3.
Cc1cccc(NC(=O)COc2ccc(Br)cc2)n1 was read as SR-BI HDL uptake -28.0, SMARCA2 act 1.1 and SR-BI uptake up 28.0.
Screening COc1cc(-c2cnc3c(NC=O)cc(-c4cccc(NC(C)=O)c4)cn23)cc(OC)c1OC returned Vif inh 72.7*, SMARCA2 act 2.9, TAG inh 73.0* and TAG conf 96.0*.
`O=C(NCc1ccccc1)[C@H]1CCCN1C(=O)[C@H]1CCCN1C(=O)c1cccc2ccccc12` gave SMARCA2 act -0.5.
`CCOC(=O)CC[C@@H]1CC[C@]2(CCCN(S(=O)(=O)C3CCCCC3)C2)O1` gave SMARCA2 act -0.5.
For CCCCCc1cc(=O)oc2c(C(CCN(CC)CC)c3cc(OC)c(OC)c(OC)c3)c(OC)cc(OC)c12 (stereo not given) the results were Vif inh 0.9, SR-BI HDL uptake -18.9, SMARCA2 act 3.0, SR-BI uptake up 18.8, TAG inh 114.4* and TAG conf 96.7*.
Screening C[C@@H]1CN([C@H](C)CO)C(=O)c2c(c3ccccc3n2C)-c2ccccc2CO[C@H]1CN(C)Cc1ccc(-c2ccccc2)cc1 returned Vif inh 5.6, SMARCA2 act -5.0, TAG inh 83.8* and TAG conf 52.8*.
COc1ccc(-c2sc3ccc(N4CCOCC4)cc3c2C#CC(C)(C)O)cc1 was read as Vif inh 18.8, SR-BI HDL uptake 58.1, SMARCA2 act 0.5, SR-BI uptake up -58.1, TAG inh 63.7* and TAG conf 52.9*.
Screening C[C@H](CO)N1C[C@H](C)[C@H](CN(C)C(=O)Nc2cccc(F)c2)Oc2cc(Br)ccc2S1(=O)=O returned SMARCA2 act -2.4.
For COc1ccccc1NC(=O)Nc1nc(C(N)Cc2ccc(C(F)(F)F)cc2)cs1 (stereo not given) the results were Vif inh 6.0, SMARCA2 act -5.0, TAG inh 79.1* and TAG conf 68.7*.
For CCCCCc1cc(=O)oc2c(C(CCN3CCN(c4ccccc4)CC3)c3ccc(N(C)C)cc3)c(OC)cc(OC)c12 (stereo not given) the results were SR-BI HDL uptake -5.4, SMARCA2 act 0.1, SR-BI uptake up 5.4, TAG inh 73.1* and TAG conf 62.6*.
COc1ccc2nc3ccccc3nc2c1NC(=O)c1ccc(Br)cc1 was read as Vif inh 6.9, SR-BI HDL uptake 17.0, SMARCA2 act -3.0 and SR-BI uptake up -17.0.
For CCc1nn2c(N3CCOCC3)cc(C)nc2c1-c1ccc(F)cc1 the results were Vif inh -11.9, SR-BI HDL uptake 1.8, SMARCA2 act 1.4, SR-BI uptake up -1.8, TAG inh 70.1* and TAG conf 63.9*.
For CSc1ccccc1NC(=O)C1=CC(c2ccc(C)cc2)=NS(=O)(=O)N1C the results were Vif inh 0.1, SR-BI HDL uptake 16.5, SMARCA2 act -4.7, SR-BI uptake up -16.5 and TAG inh -3.7.
Screening O=C(Nc1ccc(NC(=O)c2ccco2)c(Cl)c1)c1ccccc1 returned Vif inh 0.8, SR-BI HDL uptake 30.3, SMARCA2 act 0.2, SR-BI uptake up -30.3 and TAG inh 14.3.
Screening CC(C)[C@H](NC(=O)[C@@H](N)Cc1ccccc1)C(=O)N1CCC2CCN(Cc3ccccc3)CC21 (stereo not given in full) returned SMARCA2 act 0.0.
O=C(N/N=C/c1sc(N2CCOCC2)nc1-c1ccccc1)c1ccc(O)cc1 was read as Vif inh -0.1, SR-BI HDL uptake 59.4, SMARCA2 act 0.8, SR-BI uptake up -59.4 and TAG inh 5.2.
For CCCCCC(=C/c1ccccc1)/C=N/Nc1ccc(S(=O)(=O)N2CCOCC2)cc1[N+](=O)[O-] the results were Vif inh -8.5, SR-BI HDL uptake 61.2, SMARCA2 act -0.3, SR-BI uptake up -61.2, TAG inh 82.9* and TAG conf 81.0*.
`CCOc1cc(CNC(C)(C)C)ccc1OCC(=O)Nc1cccc(C(F)(F)F)c1` gave Vif inh -7.6, SMARCA2 act 6.7, TAG inh 52.1* and TAG conf 63.3*.
